From ChEMBL document CHEMBL1140161, “Structure-activity relationships in 1,4-benzodioxan-related compounds. 9. From 1,4-benzodioxane to 1,4-dioxane ring as a promising template of novel alpha1D-adrenoreceptor antagonists, 5-HT1A full agonists, and cytotoxic agents” (J Med Chem, 2008)
Activity calls are given as the source filed them. The calls are words filed in the database; no cut-off is given here.

Key:
[1] = biological target: T1, Alpha-1A adrenergic receptor (Rattus norvegicus) (UniProt P43140); assay: Antagonist activity at alpha1A adrenoceptor in Wistar rat prostatic vas deferens assessed as inhibition of (-)-noradrenaline-induced contraction after 30 mins; assay type: functional, tissue-based
T1 sequence (whole entry): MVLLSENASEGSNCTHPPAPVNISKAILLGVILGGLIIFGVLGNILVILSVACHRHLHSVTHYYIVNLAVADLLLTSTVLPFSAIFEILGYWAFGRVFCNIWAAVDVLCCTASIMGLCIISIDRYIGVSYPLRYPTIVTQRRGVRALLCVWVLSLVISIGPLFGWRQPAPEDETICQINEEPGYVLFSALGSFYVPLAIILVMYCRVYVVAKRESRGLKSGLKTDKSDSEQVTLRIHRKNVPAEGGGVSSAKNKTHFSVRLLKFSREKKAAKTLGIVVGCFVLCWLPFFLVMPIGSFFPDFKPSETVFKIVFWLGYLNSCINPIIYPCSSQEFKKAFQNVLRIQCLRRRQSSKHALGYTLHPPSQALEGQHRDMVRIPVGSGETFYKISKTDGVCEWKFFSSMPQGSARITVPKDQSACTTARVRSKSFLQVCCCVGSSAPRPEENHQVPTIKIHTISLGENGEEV

PC-3 [2] = assay: Cytotoxicity against human PC3 cells after 48 hrs by SRB assay; assay type: functional; details: for GI50 / TGI / CC50: PC-3, 48 h; for CC50: read-out: LC50 (the source's name)
How it was run: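 PC-3 human prostate cancer cells. Growth measured by sulforhodamine B staining following the NCI protocol. […] Values are means of quadruplicate determinations ± standard error (n = 5).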

[3] = biological target: T2, Alpha-1B adrenergic receptor (Homo sapiens, UniProt P35368); assay: Displacement of [3H]prazosin from human cloned Alpha-1B adrenoceptor expressed in CHO cells; assay type: cell-based
T2 sequence (P35368 whole entry): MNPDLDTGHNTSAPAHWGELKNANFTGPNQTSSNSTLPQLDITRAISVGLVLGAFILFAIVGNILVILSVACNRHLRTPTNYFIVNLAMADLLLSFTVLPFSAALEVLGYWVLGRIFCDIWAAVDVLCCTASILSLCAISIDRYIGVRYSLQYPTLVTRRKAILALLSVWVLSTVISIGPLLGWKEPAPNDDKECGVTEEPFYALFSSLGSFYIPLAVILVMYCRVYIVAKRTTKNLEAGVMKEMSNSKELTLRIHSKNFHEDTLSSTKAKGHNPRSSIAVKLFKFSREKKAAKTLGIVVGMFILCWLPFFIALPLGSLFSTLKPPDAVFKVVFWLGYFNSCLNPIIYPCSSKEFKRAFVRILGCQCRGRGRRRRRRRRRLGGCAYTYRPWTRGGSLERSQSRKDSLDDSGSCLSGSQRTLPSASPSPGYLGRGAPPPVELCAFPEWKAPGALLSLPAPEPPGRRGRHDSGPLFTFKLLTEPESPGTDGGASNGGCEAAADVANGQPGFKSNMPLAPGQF
How it was run: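 [3H]prazosin binding to cloned human α1-adrenoceptor subtypes expressed in CHO cell membranes. Affinity reported as pKi for each subtype.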

[4] = biological target: T3, 5-hydroxytryptamine receptor 1A (Homo sapiens) (UniProt P08908); assay: Agonist activity at human cloned 5HT1A receptor expressed in human HeLa cell membrane assessed as stimulation of [35S]GTPgammaS binding; assay type: functional, cell membranes
T3 sequence (whole entry): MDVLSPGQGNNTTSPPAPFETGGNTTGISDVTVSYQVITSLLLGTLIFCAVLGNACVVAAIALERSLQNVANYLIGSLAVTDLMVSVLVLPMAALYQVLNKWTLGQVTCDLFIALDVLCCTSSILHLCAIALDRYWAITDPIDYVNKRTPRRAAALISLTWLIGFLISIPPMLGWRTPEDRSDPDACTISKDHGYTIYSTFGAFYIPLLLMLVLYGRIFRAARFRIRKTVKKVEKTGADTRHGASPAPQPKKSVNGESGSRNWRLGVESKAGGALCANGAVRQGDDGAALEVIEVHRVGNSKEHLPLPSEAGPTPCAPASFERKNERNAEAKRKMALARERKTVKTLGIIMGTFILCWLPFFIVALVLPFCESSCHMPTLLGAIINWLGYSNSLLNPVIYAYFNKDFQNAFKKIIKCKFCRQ
How it was run: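 Membranes from HeLa cells expressing cloned human 5-HT1A receptor; agonist-stimulated [35S]GTPγS binding measured. pD2 is the negative log of the agonist concentration giving 50% of maximal [35S]GTPγS binding stimulation; values from two to three experiments.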

PC-3 [5] = assay: Induction of apoptosis in human PC3 cells assessed as translocation of phosphatidylserine at 50 uM after 48 hrs by annexin V-FITC staining and cytofluorimetric analysis; assay type: functional
How it was run: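 PC-3 prostate cancer cells exposed to compound for 48 h, then stained with annexin V-FITC to detect externalized phosphatidylserine. Read-out by flow cytometry as mean fluorescence intensity (MFI), against untreated and vehicle-treated cells.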

[6] = biological target: T3, 5-hydroxytryptamine receptor 1A (Homo sapiens); assay: Agonist activity at human cloned 5HT1A receptor expressed in HeLa cell membrane assessed as stimulation of [35S]GTPgammaS binding relative to 5-hydroxytryptamine; assay type: functional, cell membranes
How it was run: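 Activation measured as [35S]GTPγS binding in membranes from HeLa cells expressing cloned human 5-HT1A receptor. pD2 is the negative log of agonist concentration giving 50% of maximal stimulation, from two to three experiments agreeing within 20%. Efficacy is given relative to 5-HT.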

SMILES | pKb [1] | GI50 (PC-3 [2]) | TGI (PC-3 [2]) | CC50 (PC-3 [2]) | Ki [3] | pD2 [4] | Flu intensity (PC-3 [5]) | %max [6] | Activity (PC-3 [2])
COc1ccccc1OCCNC[C@@H]1COC(c2ccccc2)(c2ccccc2)CO1 | 6.37 | 7.8 µM | 16.1 µM | 35.8 µM | 0.0741 µM |  |  |  | 
COc1cccc(OC)c1OCCNC[C@@H]1COC(c2ccccc2)(c2ccccc2)CO1 | 6.08 | 19.9 µM | 31.6 µM | 40 µM | 0.126 µM |  |  |  | 
c1ccc(OCCNC[C@@H]2COCC(c3ccccc3)(c3ccccc3)O2)cc1 | 6.93 | 1 µM | 3.9 µM | 6.2 µM | 0.12 µM | 9.11 | 76.98 | 77.1 | 
COc1ccccc1OCCNC[C@@H]1COCC(c2ccccc2)(c2ccccc2)O1 | 6.65 | 6.3 µM | 15.4 µM | 35.1 µM | 0.0562 µM | 9.4 |  | 81.5 | 
COc1cccc(OC)c1OCCNC[C@@H]1COCC(c2ccccc2)(c2ccccc2)O1 | 6.71 | 25.1 µM | 31.6 µM | 35 µM | 0.324 µM | 8.28 |  | 106 | 
c1ccc(OCCNC[C@@H]2COC(c3ccccc3)(c3ccccc3)CO2)cc1 | 6.15 | 9.9 µM | 19.4 µM | 45.2 µM | 0.141 µM |  |  |  | 
c1ccc(OCCNC[C@@H]2CO[C@H](c3ccccc3)CO2)cc1 (relative stereo) | 6.89 | 190 µM | 239 µM | > 300 µM | > 1 µM |  |  |  | 
COc1ccccc1OCCNC[C@@H]1COC[C@H](c2ccccc2)O1 (relative stereo) | 6.57 | 79 µM | 158 µM | 251 µM | 0.269 µM |  |  | 78.1 | 
c1ccc(OCCNC[C@@H]2COC[C@@H](c3ccccc3)O2)cc1 (relative stereo) | 7.21 | 158 µM | 223 µM | > 300 µM | > 1 µM |  |  |  | 
COc1cccc(OC)c1OCCNC[C@@H]1CO[C@H](c2ccccc2)CO1 (relative stereo) | 5.96 | 199 µM | 251 µM | > 300 µM | > 1 µM |  |  |  | 
c1ccc(OCCNC[C@@H]2COC[C@H](c3ccccc3)O2)cc1 (relative stereo) | 6.72 | 158 µM | 223 µM | 281 µM | > 1 µM |  |  |  | 
COc1ccccc1OCCNC[C@@H]1COC[C@@H](c2ccccc2)O1 (relative stereo) | 7.22 | 199 µM | 251 µM | > 300 µM | 0.302 µM |  |  |  | 
COc1cccc(OC)c1OCCNC[C@@H]1COC[C@@H](c2ccccc2)O1 (relative stereo) | 5.8 | 112 µM | 199 µM | 288 µM | > 1 µM |  |  |  | 
COc1cccc(OC)c1OCCNC[C@@H]1COC[C@H](c2ccccc2)O1 (relative stereo) | 6.42 | 79.4 µM | 178 µM | 282 µM | > 1 µM |  |  |  | 
COc1cccc(OC)c1OCCNC[C@@H]1CO[C@@H](c2ccccc2)CO1 (relative stereo) | 7.21 | 29 µM |  |  | > 1 µM |  |  |  | inactive
COc1ccccc1OCCNC[C@@H]1CO[C@@H](c2ccccc2)CO1 (relative stereo) | 7.1 | 30.1 µM |  |  | 0.282 µM |  |  |  | inactive
COc1ccccc1OCCNC[C@@H]1CO[C@H](c2ccccc2)CO1 (relative stereo) | 6.47 | 199 µM | 251 µM | > 300 µM | 0.263 µM | 7.88 |  | 85.5 | 
c1ccc(OCCNC[C@@H]2CO[C@@H](c3ccccc3)CO2)cc1 (relative stereo) | 7 | 177 µM | 252 µM | > 300 µM | > 1 µM |  |  |  | 
